A short description of data set [1]: Acute toxicity in Balb/c mouse xenografted with Capan1 cells assessed as lethality at 25 to 50 mg/kg, ip qd administered for 5 days in presence of cisplatin. The format is organism-based. The settings on record: in vivo, 120 h, dose 25-50 mg/kg, time 5 day. In outline:
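Male BALB/c nude mice (5–6 weeks) carried s.c. Capan-1 xenografts (5×10^6 cells, right armpit) and were randomised at about 150 mm³, 6 per group. The agent was given once daily on days 0–4, by oral gavage or i.p., in DMSO/PEG400/Cremophor EL/saline vehicle. Cisplatin 6 mg/kg in saline was given i.p. on day 2, 45 min after the agent. Body weight was recorded 2–3 times weekly.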

The target in data set [2] is T1, Protein cereblon/Poly [ADP-ribose] polymerase 1 (Homo sapiens, UniProt P09874+Q96SW2). Kind of data set: Protac activity at CRBN/PARP1 in human MDA-MB-436 cells assessed as induction of PARP1 degradation at 30 nM measured after 2 hrs by Western blot analysis.
Target sequence in this assay (P09874 2-1014 limits assumed): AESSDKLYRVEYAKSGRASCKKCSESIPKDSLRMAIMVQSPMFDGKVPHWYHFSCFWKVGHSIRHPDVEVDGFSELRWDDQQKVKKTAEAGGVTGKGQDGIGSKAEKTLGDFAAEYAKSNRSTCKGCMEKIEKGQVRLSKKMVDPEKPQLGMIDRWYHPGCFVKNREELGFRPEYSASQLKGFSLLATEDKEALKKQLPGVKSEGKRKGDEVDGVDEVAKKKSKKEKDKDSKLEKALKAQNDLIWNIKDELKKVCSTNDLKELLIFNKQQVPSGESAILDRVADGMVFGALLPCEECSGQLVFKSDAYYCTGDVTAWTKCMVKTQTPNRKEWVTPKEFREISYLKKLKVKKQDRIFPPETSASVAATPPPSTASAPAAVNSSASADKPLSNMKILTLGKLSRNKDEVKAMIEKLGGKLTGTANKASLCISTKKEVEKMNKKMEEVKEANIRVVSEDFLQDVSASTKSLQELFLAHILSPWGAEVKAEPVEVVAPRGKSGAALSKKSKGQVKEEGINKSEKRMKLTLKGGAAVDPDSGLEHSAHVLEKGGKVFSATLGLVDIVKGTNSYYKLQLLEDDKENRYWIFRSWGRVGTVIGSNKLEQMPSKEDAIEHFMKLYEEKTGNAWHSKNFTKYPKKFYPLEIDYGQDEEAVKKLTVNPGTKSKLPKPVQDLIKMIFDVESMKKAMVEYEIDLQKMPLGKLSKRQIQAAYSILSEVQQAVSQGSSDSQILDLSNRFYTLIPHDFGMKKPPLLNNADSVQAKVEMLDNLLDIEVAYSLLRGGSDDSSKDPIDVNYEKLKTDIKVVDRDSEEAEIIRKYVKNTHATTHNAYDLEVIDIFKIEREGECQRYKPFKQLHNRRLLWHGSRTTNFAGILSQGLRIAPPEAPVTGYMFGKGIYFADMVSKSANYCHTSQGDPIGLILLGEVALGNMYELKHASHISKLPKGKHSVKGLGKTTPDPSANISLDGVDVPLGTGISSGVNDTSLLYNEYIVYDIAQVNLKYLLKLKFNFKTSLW
Target sequence in this assay (Q96SW2 whole entry partner): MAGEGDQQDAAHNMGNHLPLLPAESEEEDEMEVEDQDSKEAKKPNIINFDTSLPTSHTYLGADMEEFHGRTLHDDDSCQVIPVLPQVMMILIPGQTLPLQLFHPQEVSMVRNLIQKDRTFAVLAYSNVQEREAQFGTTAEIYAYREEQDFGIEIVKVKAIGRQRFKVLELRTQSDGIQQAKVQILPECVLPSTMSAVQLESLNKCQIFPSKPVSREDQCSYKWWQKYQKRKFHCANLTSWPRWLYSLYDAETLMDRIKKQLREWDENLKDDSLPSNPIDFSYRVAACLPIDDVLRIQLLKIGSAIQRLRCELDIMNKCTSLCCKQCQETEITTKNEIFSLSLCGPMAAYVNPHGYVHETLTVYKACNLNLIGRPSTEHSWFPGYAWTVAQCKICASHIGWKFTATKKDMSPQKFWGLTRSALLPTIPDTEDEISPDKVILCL
Data set [3] in a line: AUC (0 to infinity) in ICR mouse at 25 mg/kg, ip by LC-tandem mass spectrometry analysis. Also noted: time infinity, route intraperitoneal, dose 25 mg/kg. It counts as ADME, organism-based. The settings on record: in vivo. In outline:
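Female ICR mice (20-23 g, 6-7 weeks old, n = 3) received a single 25 mg/kg intraperitoneal dose formulated in 5% DMSO/15% Solutol HS15/80% D5W. Plasma was sampled at 0.5, 1, 2, 4, 6, 8 and 24 h and protein-precipitated with methanol. Compound was quantified by LC-MS/MS against a standard curve.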

For data set [4], the target named is T1, Protein cereblon/Poly [ADP-ribose] polymerase 1. Put plainly: Protac activity at CRBN/PARP1 in human MDA-MB-436 cells assessed as induction of PARP1 degradation at 1 to 1000 nM incubated for 24 hrs by Western blot analysis. The format is cell-based. The conditions noted are these: dose nM 1-1000, time 24.0 hrs. The method, boiled down: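 PARP1 immunoblot of MDA-MB-436 lysates after 24 h exposure at 1, 10, 100 and 1000 nM; RIPA lysis, 20-30 µg protein per lane, β-tubulin as loading control, band density normalized to DMSO control.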
Target sequence in this assay (P09874 2-1014 limits assumed): as the sequence (P09874 2-1014 limits assumed) above
Target sequence in this assay (Q96SW2 whole entry partner): as the sequence (Q96SW2 whole entry partner) above

In a further data set the test system is CWR22R. Kind of data set: Antiproliferation activity against human 22Rv1 assessed as cell growth inhibition incubated for 7 days by CCK-8 assay. The format is functional, cell-based. The conditions noted are these: time 7.0 day. In outline:
(§1)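 Cells were sub-cultured at least twice and seeded for 24 h before dosing. Compounds came from 10 mM DMSO stocks, given as 10 points of 3-fold serial dilution starting at 10-20 μM. Incubation was about 7 days (Capan-1 13 days) at 37 °C, 5% CO2. Read-out was CCK-8 absorbance at 450 nm, as % growth versus DMSO wells (duplicate wells). IC50 was fitted by nonlinear regression; three independent experiments.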

For data set [5], the target named is T1, Protein cereblon/Poly [ADP-ribose] polymerase 1. Kind of data set: Protac activity at CRBN/PARP1 in human HCC1937 cells assessed as induction of PARP1 degradation measured after 24 hrs by Western blot analysis. It counts as cell-based. The method, boiled down: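 The cell line was treated 24 h across a concentration range. PARP1 was measured by western blot against β-tubulin. DC50 is the average of two biologically independent experiments.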
Target sequence in this assay (P09874 whole entry): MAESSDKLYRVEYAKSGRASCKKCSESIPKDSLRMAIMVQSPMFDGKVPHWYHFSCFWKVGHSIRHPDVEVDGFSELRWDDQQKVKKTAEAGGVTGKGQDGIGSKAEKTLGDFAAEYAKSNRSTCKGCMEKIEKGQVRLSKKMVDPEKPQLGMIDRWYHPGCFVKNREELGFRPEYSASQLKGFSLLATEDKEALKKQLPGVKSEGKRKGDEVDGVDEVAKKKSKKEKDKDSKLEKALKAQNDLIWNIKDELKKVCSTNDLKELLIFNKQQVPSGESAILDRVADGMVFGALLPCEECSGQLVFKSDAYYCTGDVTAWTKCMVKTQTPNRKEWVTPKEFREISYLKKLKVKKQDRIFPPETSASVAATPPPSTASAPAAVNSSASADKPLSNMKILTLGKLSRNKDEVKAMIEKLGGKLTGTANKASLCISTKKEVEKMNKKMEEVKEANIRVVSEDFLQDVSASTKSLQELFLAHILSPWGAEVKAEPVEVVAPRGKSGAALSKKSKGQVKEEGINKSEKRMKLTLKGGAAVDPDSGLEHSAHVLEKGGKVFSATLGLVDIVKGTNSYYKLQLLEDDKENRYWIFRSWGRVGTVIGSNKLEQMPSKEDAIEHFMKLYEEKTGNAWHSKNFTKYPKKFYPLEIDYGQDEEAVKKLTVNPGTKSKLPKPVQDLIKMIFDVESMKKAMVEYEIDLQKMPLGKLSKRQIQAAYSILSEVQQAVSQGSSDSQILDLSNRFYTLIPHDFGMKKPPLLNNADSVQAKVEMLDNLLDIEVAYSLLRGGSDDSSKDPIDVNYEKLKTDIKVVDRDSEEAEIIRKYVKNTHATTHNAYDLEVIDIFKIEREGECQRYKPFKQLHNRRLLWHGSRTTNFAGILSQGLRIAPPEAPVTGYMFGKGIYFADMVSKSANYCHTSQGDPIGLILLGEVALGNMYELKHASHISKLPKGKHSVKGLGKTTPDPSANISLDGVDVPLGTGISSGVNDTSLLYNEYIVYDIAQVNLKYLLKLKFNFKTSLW
Target sequence in this assay (Q96SW2 whole entry): as the sequence (Q96SW2 whole entry partner) above

The subject of the next data set is CAPAN-1. Kind of data set: Antiproliferative activity against human CAPAN-1 cells assessed as cell growth inhibition incubated for 13 days by CCK-8 assay. The format is functional, cell-based. The conditions noted are these: CAPAN-1, 312 h. The method, boiled down:
as §1

For another data set, the system named is SW-620. Kind of data set: Potentiation of TMZ induced antitumor activity against SW-620 cells xenografted in Balb/c mouse assessed as tumor growth suppression at 10 mg/kg, po qd administered for 5 days. The format is functional, organism-based. The conditions noted are these: time 5.0 day. The method, boiled down:
(§2)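 Male BALB/c nude mice carried SW620 xenografts (6×10^6 cells s.c.), randomized at ~150 mm³ (6 per group). TMZ 50 mg/kg was given orally once daily on days 0-4, 45 min after the partner drug. Partners were 5 or 10 mg/kg intraperitoneally or 10 mg/kg by oral gavage, daily for 5 days. Vehicle was 5% DMSO/20% PEG400/10% Cremophor EL/65% saline. Tumor volume and body weight were recorded 2-3 times weekly.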

In data set [6] the target is T1, Protein cereblon/Poly [ADP-ribose] polymerase 1. Kind of data set: Protac activity at CRBN/PARP1 in human MDA-MB-436 cells assessed as induction of PARP1 degradation at 30 nM incubated for 24 hrs in presence of proteasome inhibitor MG132 by Western blot analysis.
Target sequence in this assay (P09874 2-1014 limits assumed): as the sequence (P09874 2-1014 limits assumed) above
Target sequence in this assay (Q96SW2 whole entry partner): as the sequence (Q96SW2 whole entry partner) above
Data set [7] can be described thus: Acute toxicity in Balb/c mouse xenografted with SW-620 cells assessed as mean weight loss at 10 mg/kg, ip qd administered for 5 days in presence of TMZ measured on day 9 relative to control. The format is organism-based. The conditions noted are these: in vivo, 216 h, time 9 day. In outline: as §2
Data set [8] concerns the target T1, Protein cereblon/Poly [ADP-ribose] polymerase 1. Put plainly: Protac activity at CRBN/PARP1 in human MDA-MB-468 cells assessed as induction of PARP1 degradation at 30 nM incubated for 1 to 24 hrs by Western blot analysis. The format is cell-based. The conditions noted are these: time hrs 1-24.
Target sequence in this assay (P09874 2-1014 limits assumed): as the sequence (P09874 2-1014 limits assumed) above
Target sequence in this assay (Q96SW2 whole entry partner): as the sequence (Q96SW2 whole entry partner) above
Data set [9] has the same target. Put plainly: Protac activity at CRBN/PARP1 in human SW620 cells assessed as reduction in PARP1 protein level at 0.01 to 10 uM incubated for 12 hrs by western blot analysis. The format is cell-based. The conditions noted are these: SW-620, dose microM 0.01-10, time 12.0 hrs. In outline: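 MDA-MB-436 or SW620 cells dosed at 1, 10, 100, 1000 nM and 10 µM for 12 h; PARP1 assessed by western blot of RIPA lysates (20-30 µg protein), β-tubulin as loading control.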
Target sequence in this assay (P09874 2-1014 limits assumed): as the sequence (P09874 2-1014 limits assumed) above
Target sequence in this assay (Q96SW2 whole entry partner): as the sequence (Q96SW2 whole entry partner) above

The nature of data set [10]: Acute toxicity in Balb/c mouse xenografted with CAPAN-1 cells assessed as mean weight loss at 25 mg/kg, ip qd administered for 5 days in presence of cisplatin measured on day 10 relative to control. The settings on record: in vivo, 120 h, time 5 day. It counts as organism-based. In outline:
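Male BALB/c nude mice carried Capan-1 xenografts (5×10^6 cells s.c.), randomized at ~150 mm³ (6 per group). Treatment was 25 or 50 mg/kg intraperitoneally or 100 mg/kg by oral gavage, once daily on days 0-4. Cisplatin 6 mg/kg in saline was given intraperitoneally on day 2, 45 min after the partner drug. Tumor volume and body weight were measured 2-3 times weekly.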

Data set [11] addresses T1, Protein cereblon/Poly [ADP-ribose] polymerase 1. Kind of data set: Protac activity at CRBN/PARP1 in human MDA-MB-436 cells assessed as induction of PARP1 degradation incubated for 24 hrs by Western blot analysis. The format is cell-based. The method, boiled down: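 Concentration-response over a wide range, 24 h exposure; PARP1 quantified by western blot and normalized to β-tubulin density; DC50 derived from two biologically independent experiments.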
Target sequence in this assay (P09874 whole entry): as the sequence (P09874 whole entry) above
Target sequence in this assay (Q96SW2 whole entry): as the sequence (Q96SW2 whole entry partner) above

Data set [12] shares this target. Kind of data set: Protac activity at CRBN/PARP1 in human CAPAN-1 cells assessed as induction of PARP1 degradation incubated for 24 hrs by Western blot analysis. The format is cell-based. The method, boiled down:
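Capan-1 cells were treated 24 h (1-1000 nM, or a wider dose range for DC50). Lysis was in RIPA buffer with protease inhibitors, and 20-30 μg protein was blotted. PARP1 was normalized to β-tubulin and to DMSO control, quantified by densitometry. DC50 came from two independent experiments.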
Target sequence in this assay (P09874 whole entry): as the sequence (P09874 whole entry) above
Target sequence in this assay (Q96SW2 whole entry): as the sequence (Q96SW2 whole entry partner) above

Data set [13] is described as follows: Tmax in ICR mouse at 25 mg/kg, ip by LC-tandem mass spectrometry analysis. It counts as ADME, organism-based. The conditions noted are these: in vivo. The method, boiled down:
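Female ICR mice (20-23 g, 6-7 weeks, n = 3) given a single 25 mg/kg ip dose in 5% DMSO/15% Solutol HS15/80% D5W; plasma at 0.5, 1, 2, 4, 6, 8 and 24 h, protein precipitated with methanol, drug quantified by LC-MS/MS against a standard curve.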

Results on one compound are retold here after ChEMBL document CHEMBL4699498 (J Med Chem, 2020).

Calls of active or inactive are those of the source. The calls are words filed in the database; no cut-off is given here.

Turning to `O=C(CCCCCCCCCCC(=O)N1CCN(C(=O)c2cc(Cc3n[nH]c(=O)c4ccccc34)ccc2F)CC1)NCCNc1cccc2c1C(=O)N(C1CCC(=O)NC1=O)C2=O` (stereo unspecified), the Activity result is “Non-Toxic” in data set [1], 15% in data set [7] and 9% in data set [10]. Besides, the result (in data set [2]; in data set [4]; in the data set on CWR22R; in the data set on SW-620; in data set [8]; in data set [9]) was Active. In addition, the AUC(0-inf) in [3] is 5360 ng·h/mL. Besides, the DC50 in data set [5] amounted to 0.384 nM; in data set [11], 1.26 nM; in data set [12] it was 6.72 nM. Also, in the data set on CAPAN-1, the half-inhibitory concentration (IC50) turned out to be 56 nM. For the same compound, the outcome in data set [6] was inactive. Also, the Tmax in [13] stood at 15 min.
